From ChEMBL document CHEMBL1121938, “Hypocholesterolemic and antiaggregatory properties of 2-hydroxytetronic acid redox analogues an their relationship to clofibric acid” (1982)

How the values were obtained:
[1] = tested on: Rattus norvegicus; experiment: Effect of compound was measured on serum total triglycerides in male Dawley rats at the dose of 0.4 mmol/kg (day+10).; type: functional, organism-based
How it was run: (§1)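 Serum triglycerides were measured with an enzymatic triglyceride reagent on a bichromatic analyzer. Rats were male Sprague-Dawley (180-210 g) fed a high-cholesterol diet, n = 6 per group, dosed orally twice daily for 14 days in 0.25% methylcellulose or vehicle. They were fasted 16-18 h before blood collection on days -1, +4, +7, +10 (orbital plexus, light ether) and +14 (aorta). Analysis was repeated-measures ANOVA with Duncan's test.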

[2] = tested on: Rattus norvegicus; experiment: Effect of compound was measured on serum total triglycerides in male Dawley rats at the dose of 0.4 mmol/kg (day-1).; type: functional, organism-based; how it was run: as §1
[3] = tested on: Rattus norvegicus; experiment: Effect of compound was measured on serum total cholesterol in male Dawley rats at the dose of 0.4 mmol/kg (day+4).; type: functional, organism-based
How it was run: (§2)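 Serum total cholesterol was measured enzymatically on a bichromatic analyzer. Serum was separated after clotting on ice (2000g, 10 min), held at 4 °C and assayed within 48 h. Rats were male Sprague-Dawley on a high-cholesterol diet, n = 6, dosed orally twice daily for 14 days in 0.25% methylcellulose (1.0 mL/100 g). They were fasted 16-18 h before each bleed. Results are in mg/dL ± SD.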

[4] = tested on: Rattus norvegicus; experiment: Effect of compound was measured on serum total cholesterol in male Dawley rats at the dose of 0.4 mmol/kg (day-1).; type: functional, organism-based; how it was run: as §2
[5] = tested on: Rattus norvegicus; experiment: Effect of compound was measured on serum total cholesterol in male Dawley rats at the dose of 0.4 mmol/kg (day+10).; type: functional, organism-based; how it was run: as §2
[6] = Effect of compound was measured on serum heparin-MnCl2 precipated ipoprotein Dawley rats at 0.4 mmol/kg dose(day+10).; type: functional
How it was run: (§3)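 Cholesterol-fed male Sprague-Dawley rats, n = 6 per group, given compound or 0.25% methylcellulose orally twice daily for 14 days, and fasted 16-18 h before each bleed (days -1, +4, +7, +10, +14). Heparin-MnCl2 precipitable lipoprotein cholesterol was taken as serum total cholesterol minus α-lipoprotein cholesterol. It is reported as a ratio to α-LP cholesterol ± SD. Analysis was ANOVA with repeated measures and Duncan's test.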

[7] = tested on: Rattus norvegicus; experiment: Effect of compound was measured on serum alpha-lipoprotein in male Dawley rats at the dose of 0.4 mmol/kg (day+7).; type: functional, organism-based
How it was run: (§4)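 Male Sprague-Dawley rats (180-210 g) fed a high-cholesterol diet for 1 week before and throughout dosing. Groups of n = 6 were dosed orally twice daily for 14 days in 0.25% methylcellulose, with vehicle controls. Rats were fasted 16-18 h before orbital bleeds on days -1, +4, +7 and +10, and by aortic exsanguination on day +14. Serum α-lipoprotein cholesterol was measured by polyanionic precipitation, in mg/dL ± SD.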

[8] = Effect of compound was measured on serum heparin-MnCl2 precipated ipoprotein Dawley rats at 0.4 mmol/kg dose(day+14).; type: functional; how it was run: as §3
[9] = tested on: Rattus norvegicus; experiment: Effect of compound on liver CH levels in male Dawley rats at the dose of 0.4 mmol/kg; type: functional; parameters: unit: g/100 g wet liver
How it was run: (§5)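 Male Sprague-Dawley rats (180-210 g) were kept on a high-cholesterol diet for 1 week before and throughout treatment. Groups of n = 6 received drug in 0.25% methylcellulose orally twice daily for 14 days, or vehicle. After a 16-18 h fast, livers were excised at day +14 and homogenized in 0.1 M Tris-HCl pH 7.2 with 1.15% KCl. Lipids were extracted from 25% w/v homogenate and reported as g/100 g wet liver ± SD; groups compared by ANOVA and Duncan's test.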

[10] = Effect of compound was measured on serum heparin-MnCl2 precipated ipoprotein Dawley rats at 0.4 mmol/kg dose(day+4).; type: functional; how it was run: as §3
[11] = tested on: Rattus norvegicus; experiment: Effect of compound was measured on serum alpha-lipoprotein in male Dawley rats at the dose of 0.4 mmol/kg (day14).; type: functional, organism-based; how it was run: as §4
[12] = tested on: Rattus norvegicus; experiment: Effect of compound was measured on serum total triglycerides in male Dawley rats at the dose of 0.4 mmol/kg (day+7).; type: functional, organism-based; how it was run: as §1
[13] = tested on: Rattus norvegicus; experiment: Effect of compound was measured on serum alpha-lipoprotein in male Dawley rats at the dose of 0.4 mmol/kg (day+4).; type: functional, organism-based; how it was run: as §4
[14] = Effect of compound was measured on serum heparin-MnCl2 precipated ipoprotein Dawley rats at 0.4 mmol/kg dose(day+7).; type: functional; how it was run: as §3
[15] = Effect of compound was measured on serum heparin-MnCl2 precipated ipoprotein Dawley rats at 0.4 mmol/kg dose(day-1).; type: functional; how it was run: as §3
[16] = Effect of compound on liver to body weight ratio in male Dawley rats at the dose of 0.4 mmol/kg; type: functional
How it was run: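 Male Sprague-Dawley rats (180-210 g) were kept on a cholesterol-rich diet and dosed orally twice daily for 14 days in 0.25% methylcellulose; vehicle controls received the same; n = 6 per group. After a 16-18 h fast, rats were exsanguinated at day +14. Livers were removed, rinsed in ice-cold buffer, blotted and weighed, and related to body weight. Data were analysed by repeated-measures ANOVA with Duncan's multiple range test.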

[17] = tested on: Rattus norvegicus; experiment: Effect of compound was measured on serum total cholesterol in male Dawley rats at the dose of 0.4 mmol/kg (day+14).; type: functional, organism-based; how it was run: as §2
[18] = tested on: Rattus norvegicus; experiment: Effect of compound was measured on serum total cholesterol in male Dawley rats at the dose of 0.4 mmol/kg (day+7).; type: functional, organism-based; how it was run: as §2
[19] = tested on: Rattus norvegicus; experiment: Effect of compound on liver TG levels in male Dawley rats at the dose of 0.4 mmol/kg; type: functional; parameters: unit: g/100 g wet liver; how it was run: as §5
[20] = tested on: Rattus norvegicus; experiment: Effect of compound was measured on serum alpha-lipoprotein in male Dawley rats at the dose of 0.4 mmol/kg (day-1).; type: functional, organism-based; how it was run: as §4
[21] = tested on: Rattus norvegicus; experiment: Effect of compound was measured on serum alpha-lipoprotein in male Dawley rats at the dose of 0.4 mmol/kg (day+10).; type: functional, organism-based; how it was run: as §4
[22] = tested on: Rattus norvegicus; experiment: Effect of compound was measured on serum total triglycerides in male Dawley rats at the dose of 0.4 mmol/kg (day+4).; type: functional, organism-based; how it was run: as §1
[23] = tested on: Rattus norvegicus; experiment: Effect of compound was measured on serum total triglycerides in male Dawley rats at the dose of 0.4 mmol/kg (day+14).; type: functional, organism-based; how it was run: as §1

SMILES: CCOC(=O)C(C)(C)Oc1ccc(Cl)cc1 [CLOFIBRATE]
- Serum total triglycerides [1]: 196 mg/dL
- Serum total triglycerides [2]: 266 mg/dL
- serum total cholesterol [3]: 127 mg/dL
- serum total cholesterol [4]: 202 mg/dL
- serum total cholesterol [5]: 316 mg/dL
- Ratio [6]: 4.89
- alpha-lipoprotein cholesterol [7]: 52.7 mg/dL
- Ratio [8]: 4.76
- Liver CH levels [9]: 3.58
- Ratio [10]: 2.54
- alpha-lipoprotein cholesterol [11]: 55 mg/dL
- Serum total triglycerides [12]: 169 mg/dL
- alpha-lipoprotein cholesterol [13]: 38.5 mg/dL
- Ratio [14]: 3.12
- Ratio [15]: 3.81
- Ratio [16]: 6.2
- serum total cholesterol [17]: 302 mg/dL
- serum total cholesterol [18]: 209 mg/dL
- Liver TG [19]: 1.84
- alpha-lipoprotein cholesterol [20]: 44.4 mg/dL
- alpha-lipoprotein cholesterol [21]: 51.7 mg/dL
- Serum total triglycerides [22]: 141 mg/dL
- Serum total triglycerides [23]: 155 mg/dL

SMILES: NC1=C(O)C(=O)C(c2ccc(Cl)cc2)O1 (stereo unspecified)
- Serum total triglycerides [1]: 158 mg/dL
- Serum total triglycerides [2]: 179 mg/dL
- serum total cholesterol [3]: 138 mg/dL
- serum total cholesterol [4]: 193 mg/dL
- serum total cholesterol [5]: 344 mg/dL
- Ratio [6]: 7.13
- alpha-lipoprotein cholesterol [7]: 43 mg/dL
- Ratio [8]: 6.31
- Liver CH levels [9]: 4.03
- Ratio [10]: 3.43
- alpha-lipoprotein cholesterol [11]: 38.8 mg/dL
- Serum total triglycerides [12]: 128 mg/dL
- alpha-lipoprotein cholesterol [13]: 33.2 mg/dL
- Ratio [14]: 5.59
- Ratio [15]: 3.65
- Ratio [16]: 4.1
- serum total cholesterol [17]: 278 mg/dL
- serum total cholesterol [18]: 252 mg/dL
- Liver TG [19]: 2.8
- alpha-lipoprotein cholesterol [20]: 43.8 mg/dL
- alpha-lipoprotein cholesterol [21]: 43.7 mg/dL
- Serum total triglycerides [22]: 147 mg/dL
- Serum total triglycerides [23]: 119 mg/dL
